Measurements collected from several papers.
Protocols differ between the studies behind these lines.
Cell line: PC-3
Observed: cell growth or viability

SMILES	technique	concentration	time	quantity	value
COc1ccnc(COc2ccc(NC(=O)Nc3ccc(Cl)cc3)cc2)c1OC	MTT		72 h	IC50	> 100000 nM
O=C(CN1C(=O)/C(=C/c2ccccn2)SC1=S)Nc1ccccc1	MTT	10 µM		inhibition	30.5%
N#Cc1cccc(NC(=O)C2CCCN(C(=O)c3cc(C(F)(F)F)cc(C(F)(F)F)c3)C2)c1 (stereo not shown)	WST-1	100 µM		inhibition	0%
COc1ccnc(COc2ccc(NC(=O)Nc3cccc(C(F)(F)F)c3)cc2)c1OC	MTT		72 h	IC50	75000 nM
CSc1cccc(NC(=O)C2CCCN(C(=O)c3cccc(-c4ccco4)c3)C2)c1 (stereo not shown)	WST-1	100 µM		inhibition	0%
COc1cc2ncnc(Nc3ccc(F)c(Cl)c3)c2cc1NC(=O)N/N=C/c1cccn1CCCN1CCCC1	MTT		72 h	IC50	1560 nM
NC1(C(=O)N[C@@H](CCO)c2ccc(Cl)cc2)CCN(c2ncnc3[nH]ccc23)CC1			72 h	GI50	> 8000 nM
COc1ccc(C(=O)/C=C/c2cccc3ccccc23)cc1S(N)(=O)=O	SRB		48 h	GI50	2300 nM
C=CS(=O)(=O)Nc1ccc(CCn2cc(C[C@@]3(O)C[C@@H]4c5cc(OCc6cc(C)cc(C)c6)c(OCc6cc(C)cc(C)c6)cc5CCN4[C@@H](C)C3)nn2)cc1	MTT			IC50	1730 nM
COc1ccc(C(=O)/C=C/c2cccnc2)cc1S(N)(=O)=O	SRB		48 h	GI50	16600 nM
CCN(CC)CCCn1cccc1/C=N/NC(=O)Nc1cc2c(Nc3ccc(F)c(Cl)c3)ncnc2cc1OC	MTT		72 h	IC50	1180 nM
O=C(CN1C(=O)/C(=C/c2ccc(C(F)(F)F)cc2)SC1=S)Nc1ccccc1	MTT	10 µM		inhibition	32.1%
COCCCOc1ccnc(COc2ccc(NC(=O)Nc3ccc(OC)cc3)cc2)c1C	MTT		72 h	IC50	47200 nM
O=C(CN1C(=O)/C(=C/c2ccc(Cl)cc2Cl)SC1=S)Nc1ccccc1	MTT	10 µM		inhibition	19.2%
CC(C)(C)OC(=O)c1cccc(NC(=O)C2CCCN(C(=O)c3cc(C(F)(F)F)cc(C(F)(F)F)c3)C2)c1 (stereo not shown)	WST-1	100 µM		inhibition	0%
C#CC[C@]1(O)C[C@@H]2c3cc(OCc4cc(C)cc(C)c4)c(OCc4cc(C)cc(C)c4)cc3CCN2[C@@H](C)C1	MTT			IC50	523 nM
O=C(Nc1ccc(Cl)cn1)C1CCCN(C(=O)c2cc(C(F)(F)F)cc(C(F)(F)F)c2)C1 (stereo not shown)	WST-1	100 µM		inhibition	0%
COc1cccc(NC(=O)CN2C(=O)/C(=C/c3ccccc3)SC2=S)c1	MTT	10 µM		inhibition	17.8%
COc1cc2ncnc(Nc3ccc(F)c(Cl)c3)c2cc1NC(=O)N/N=C/c1cccn1CCN1CCCCC1	MTT		72 h	IC50	2240 nM
CC(C)c1ccc(/C=C2\SC(=S)N(CC(=O)Nc3ccccc3)C2=O)cc1	MTT	10 µM		inhibition	29%
CCN(CC)C/C=N/NC(=O)Nc1cc2c(Nc3ccc(F)c(Cl)c3)ncnc2cc1OC	MTT		72 h	IC50	4400 nM
COc1cccc(Oc2ccccc2NC(=O)CNC(=O)c2cccc3ccccc23)c1	SRB		48 h	GI50	282 nM

SMILES	technique	concentration	time	quantity	value
O=C(N/N=C/CN1CCOCC1)Nc1cc2c(Nc3ccc(F)c(Cl)c3)ncnc2cc1O[C@H]1CCOC1	MTT		72 h	IC50	3390 nM
Cc1c(OCC(F)(F)F)ccnc1COc1ccc(NC(=O)Nc2ccc(Cl)cc2)cc1	MTT		72 h	IC50	> 100000 nM
COc1ccc(C(=O)/C=C/c2ccc3ccccc3c2)cc1S(N)(=O)=O	SRB	10 µM		inhibition	112%
CN(C)C/C=N/NC(=O)Nc1cc2c(Nc3ccc(F)c(Cl)c3)ncnc2cc1O[C@H]1CCOC1	MTT		72 h	IC50	6510 nM
Cc1cc(C)cc(COc2cc3c(cc2OCc2cc(C)cc(C)c2)[C@H]2C[C@](O)(Cc4cn(CC5CC5)nn4)C[C@H](C)N2CC3)c1	MTT			IC50	302 nM
COc1cccc(NC(=O)CN2C(=O)/C(=C/c3ccco3)SC2=S)c1	MTT	10 µM		inhibition	8.63%
O=C(Nc1cccc(Oc2nccc(C(F)(F)F)c2Cl)c1)C1CCCN(C(=O)c2cc(C(F)(F)F)cc(C(F)(F)F)c2)C1 (stereo not shown)	WST-1	100 µM		inhibition	0%
COc1ccc(C(=O)/C=C/c2cc3c(cc2Br)OCO3)cc1S(N)(=O)=O	SRB		48 h	GI50	6800 nM
O=C(CN1C(=O)/C(=C/c2ccccc2O)SC1=S)Nc1ccccc1	MTT	10 µM		inhibition	36.2%
COc1ccc(C(=O)/C=C/c2cccc(Cl)c2)cc1S(N)(=O)=O	SRB		48 h	GI50	2200 nM
COc1cccc(NC(=O)CN2C(=O)/C(=C/c3ccc(F)cc3)SC2=S)c1	MTT	10 µM		inhibition	13%
O=C(N/N=C/c1cccn1CCN1CCCC1)Nc1cc2c(Nc3ccc(F)c(Cl)c3)ncnc2cc1O[C@H]1CCOC1	MTT		72 h	IC50	1900 nM
CSc1cccc(NC(=O)C2CCCN(C(=O)c3cc(C(F)(F)F)cc(C(F)(F)F)c3)C2)c1 (stereo not shown)	WST-1	100 µM		inhibition	0%
COc1ccc(C(=O)/C=C/c2ccc(Cl)c(Cl)c2)cc1S(N)(=O)=O	SRB	10 µM		inhibition	90%
O=C(N/N=C/c1cccn1CCN1CCCCC1)Nc1cc2c(Nc3ccc(F)c(Cl)c3)ncnc2cc1O[C@H]1CCOC1	MTT		72 h	IC50	1570 nM
COc1cc(-c2ccc(-c3ccc(C(=N)N)nc3)s2)cc(OC)c1OC				GI50	3110 nM
C=CS(=O)(=O)Nc1ccc(Cn2cc(C[C@@]3(O)C[C@@H]4c5cc(OCc6cc(C)cc(C)c6)c(OCc6cc(C)cc(C)c6)cc5CCN4[C@@H](C)C3)nn2)cc1	MTT			IC50	576 nM
COc1cccc(NC(=O)C2CCCN(C(=O)c3cc(C(F)(F)F)cc(C(F)(F)F)c3)C2)c1 (stereo not shown)	WST-1	100 µM		inhibition	0%
COc1ccc(C(=O)/C=C/c2cccc(Cl)c2Cl)cc1S(N)(=O)=O	SRB		48 h	GI50	4500 nM
COc1c(C)cnc(COc2ccc(NC(=O)Nc3cc(F)cc(F)c3)cc2)c1C	MTT		72 h	IC50	57600 nM
Cc1cc(C)cc(COc2cc3c(cc2OCc2cc(C)cc(C)c2)[C@H]2C[C@](O)(Cc4cn(CCc5ccc(N)cc5)nn4)C[C@H](C)N2CC3)c1	MTT			IC50	490 nM
